# The list is not random: actives were taken first. Their share in the collection is about 9.2%.
# Autophagy HCS = autophagy modulators in MEF cells, primary screen, imaging, high-content, MEF GFP-LC3. hit rate 0.98% among 190,000. calls only at 10 µM (by protocol). MEF GFP-LC3 puncta imaging; test concentration mostly 10 µM;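 active = percentage of spot-positive cells more than 3 SD above its plate mean, without a fluorescence outlier flag or 80% toxicity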;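 note: spot-positive cell cutoff set from DMSO-treated cells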
# HCT116 PTEN-null = growth suppression of PTEN-null HCT116, primary screen, cell-based, CellTiter-Glo | HCT116 PTEN-null viability, 60 h; stronger effect = lower value | viability, % at 10 µM | hit rate 1.2% among 140,000;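 active = viability at or below a set limit, 4 SD under the median of all tested compounds, cut at about 3.7% in these data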;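 note: PTEN knockout HCT116 line with beta catenin targeted HCT116 as companion control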
# Lmaj promast = Leishmania major promastigote growth inhibition, primary screen | Leishmania major promastigotes, resazurin fluorescence viability | inhibition, % at 10 µM | hit rate 9% among 200,000 | AID 1063, 2008; in the data active = inhibition above about 50%;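 note: promastigotes grown with compound for 44 hours at 28 °C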
# HCT116 bCat-KO = primary screen for growth suppressors in beta-catenin knockout HCT116 cells (colon tumor, human). HCT116 beta-catenin knockout viability, CellTiter-Glo, 60 h; stronger effect = lower value. viability, % at 10 µM. hit rate 1.5% among 140,000. AID 818, 2007;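 active = viability at or under a set limit, the compound median less 4 SD, cut at about 6% in these data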;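 note: 0% = Hyamine 1622 control at 20 µM and 100% = untreated cell control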
# Dynein transport = inhibitors of GR-EGFP nuclear translocation, primary screen, dynein cargo transport inhibitor project, imaging, high-content, 3617.4 mouse cells. test concentration mostly 20 µM; stimulated with dexamethasone, 1 µM; stronger effect = lower value. z-score, hits read low. hit rate 0.47% among 220,000. AID 1381, 2008;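 active = plate z-score of nuclear minus cytoplasmic receptor signal below a set negative limit, without overly bright fluorescence or cell loss, cut at about -3.5 in these data, passing the limit was not always enough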;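 note: z-score of nuclear minus cytoplasmic ring GR-EGFP intensity difference per well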
#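 Buffer or medium – tet-free medium with charcoal-stripped serum · Signal – automated 10x imaging of fixed Hoechst-stained cells · Also added – dexamethasone agonist, 1.0 µM final, for 30 min · Incubation – induction 48 h, compound 1 h, agonist 30 min · Read-out – GR-EGFP nuclear translocation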
# * hit, by the source's call; i = inactive; . = no result shown; + = active, no number.
SMILES,Autophagy HCS,HCT116 PTEN-null,Lmaj promast,HCT116 bCat-KO,Dynein transport
COc1ccc(-c2nsc(SCC(=O)NCc3ccc4c(c3)OCO4)n2)cc1,i,77,99*,82,-0.77
O=C(COC(=O)c1ccc2[nH]c3c(c2c1)CCCC3)Nc1ccccc1,i,82,88*,79,-0.59
CCOC(=O)CSc1cccc2cccnc12,+,2.7*,91*,6.0*,-0.69
CCN1CCN(c2cc(C)c3cc(NC(=O)c4cccnc4Cl)ccc3n2)CC1,i,102,99*,93,-0.52
O=C(c1ccc(Br)cc1)N1CCCC(c2nc(-c3cccs3)no2)C1 (stereo not given),i,.,67*,.,-0.69
O=C(c1ccccc1F)N1CCN(C2CCC(c3ccccc3)CC2)CC1 (stereo not given),i,.,97*,.,-0.33
CCOc1ccc(-n2c(=O)c3sccc3n(Cc3cccc([N+](=O)[O-])c3)c2=O)cc1,i,.,-1,.,0.092
COc1ccc(OC)c(NC(=O)C(=O)NNC(=O)C23CC4CC(CC(C4)C2)C3)c1,.,.,.,.,0.24
C1=C(CCNc2ncnc3c2[nH]c2ccccc23)CCCC1,i,7,98*,8,-0.01
CS(=O)(=O)N(CC(=O)N1CCN(c2ccccc2)CC1)c1ccc(Cl)c(C(F)(F)F)c1,i,68,89*,79,-0.92
Cc1cccc(NC(=O)/C(C#N)=C/c2cn(CC(=O)NCc3ccco3)c3ccccc23)c1C,i,92,-5,93,-0.25
N#Cc1c(C(F)(F)F)cc(-c2ccccc2Cl)[nH]c1=O,i,85,-2,84,.
COc1ccc(C(=O)O/N=C(\N)Cc2ccc(Cl)c(Cl)c2)cc1OC,i,78,81*,87,-0.35
COc1ccc(C(c2c(O)ccc3ccccc23)N2CCOCC2)c(OC)c1 (stereo not given),i,71,60*,69,-1.3
Cc1cccc(C(=O)N2CCC(n3nnc4cc(F)ccc43)CC2)c1,i,104,-5,97,-0.64
O=C(Oc1ccccc1/C=C\C(=O)c1cc2ccccc2o1)c1cccc(F)c1,i,1.3*,79*,5.9*,0.49
CCOc1ccc(S(=O)(=O)Nc2ccccc2C(=O)NCC2CCCO2)cc1 (stereo not given),i,88,0,100,-0.67
COc1ccc(C2C3=C(CC(C)(C)CC3=O)Nc3nc(C)nn32)cc1OC (stereo not given),.,.,.,.,-0.077
CCCCCCN(C(=O)CCCCCN1C(=O)NC(c2cccc([N+](=O)[O-])c2)C(C(=O)OCc2ccccc2)=C1C)C(C(=O)NCCCC)c1ccc(OCC(=O)OC)c(C(=O)OC)c1 (stereo not given),.,.,.,.,1.1
O=C(Nc1ncc(S(=O)(=O)c2ccc([N+](=O)[O-])cc2)s1)c1ccc2ccccc2c1,i,82,99*,82,-0.56
O=C(CC1S/C(=N/N=C/c2c[nH]c3ccccc23)NC1=O)Nc1ccccc1 (stereo not given),i,95,79*,100,2
C=CCN1C(=O)C2C3CC(=O)C(c4ccccc43)C2C1=O (stereo not given),i,.,3,.,2
Cc1cc([N+](=O)[O-])nn1CCCC(=O)NC(C)c1ccccc1 (stereo not given),i,100,51*,97,-0.2
Cn1c(N=Nc2ccccc2)nc2ccccc21,i,22,53*,15,0.25
Cc1ccsc1/C=N/NC(=O)Nc1ccccc1,i,.,-2,.,-0.47
SMILES,Autophagy HCS,HCT116 PTEN-null,Lmaj promast,HCT116 bCat-KO,Dynein transport
O=C(COc1cc(Cl)c(Cl)cc1Cl)NC(=O)Nc1ccc2c(c1)OCCO2,i,97,63*,99,-0.48
CCOc1ccccc1OCCCCN1CCCC1,i,93,17,88,-0.48
COc1ccc(NC(=O)CNC(=O)c2cccs2)cc1Cl,i,.,1,.,0.57
CCN1CCN(S(=O)(=O)c2cccc3nsnc23)CC1,i,98,-4,98,0.97
Nn1c(SCC(=O)Nc2cccc(F)c2)nnc1C1CCCCC1,i,102,-5,104,-0.81
CNCCCOc1cccc(Oc2ccccc2)c1,i,.,99*,.,0.33
CN(C(=O)/C=C/c1ccc([N+](=O)[O-])s1)c1ccccc1,i,.,98*,.,0.23
Cc1ccc(OCCCN(C)C)c(Br)c1,i,91,60*,89,0.67

# Screening results as filed in PubChem.
